The source made the active and inactive calls. The calls are words filed in the database; no cut-off is given here.
Tests used:
Bos taurus = organism: Bos taurus; assay: Selectivity for bovine alpha chymotrypsin over bovine thrombin
[1] = Inhibition of bovine pancreatic alpha chymotrypsin; parameters: species or system Bos taurus
How it was run: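 Bovine pancreatic α-chymotrypsin (1 mg/mL enzyme solution) in 50 mM Tris-HCl, 100 mM NaCl, 1 mM CaCl2, pH 7.8. Test solution added, then 2 mM N-succinyl-Gly-Gly-Phe-p-nitroanilide substrate solution. Absorbance increase at 405 nm followed for 30 min. Dose–response analysis, IC50 determined.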

[2] = Selectivity for porcine elastase over bovine thrombin
[3] = Selectivity for porcine elastase over human plasmin
[4] = Inhibition of porcine pancreatic elastase; parameters: species or system Sus scrofa
How it was run: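 Porcine pancreatic elastase (75 µg/mL enzyme solution) preincubated with compound in Tris-HCl, pH 8.0, at 30 °C for 20 min. Then 2 mM N-succinyl-Ala-Ala-Ala-p-nitroanilide substrate solution added. Absorbance increase at 405 nm read over 3–30 min. Dose–response analysis, IC50 determined.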

[5] = Selectivity for bovine alpha chymotrypsin over porcine trypsin
[6] = target: Plasminogen (Homo sapiens) (UniProt P00747); assay: Inhibition of human plasma plasmin upto 30 uM; type: cell-free
Sus scrofa [7] = organism: Sus scrofa; assay: Selectivity for porcine elastase over porcine trypsin
Sus scrofa [8] = organism: Sus scrofa; assay: Inhibition of porcine pancreatic trypsin upto 30 uM
How it was run: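 Porcine pancreatic trypsin (1 mg/mL enzyme solution) in 50 mM Tris-HCl, 100 mM NaCl, 1 mM CaCl2, pH 7.8. Test solution added, then 2 mM Nα-benzoyl-DL-arginine 4-nitroanilide hydrochloride substrate solution. Absorbance increase at 405 nm followed for 30 min. Dose–response analysis.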

[9] = Selectivity for bovine alpha chymotrypsin over human plasmin
Prothrombin (Bos taurus) = Prothrombin (Bos taurus) (UniProt P00735); assay: Inhibition of bovine plasma thrombin upto 30 uM; type: cell-free

Sequence of Plasminogen (Homo sapiens) (P00747 97-580 limits assumed): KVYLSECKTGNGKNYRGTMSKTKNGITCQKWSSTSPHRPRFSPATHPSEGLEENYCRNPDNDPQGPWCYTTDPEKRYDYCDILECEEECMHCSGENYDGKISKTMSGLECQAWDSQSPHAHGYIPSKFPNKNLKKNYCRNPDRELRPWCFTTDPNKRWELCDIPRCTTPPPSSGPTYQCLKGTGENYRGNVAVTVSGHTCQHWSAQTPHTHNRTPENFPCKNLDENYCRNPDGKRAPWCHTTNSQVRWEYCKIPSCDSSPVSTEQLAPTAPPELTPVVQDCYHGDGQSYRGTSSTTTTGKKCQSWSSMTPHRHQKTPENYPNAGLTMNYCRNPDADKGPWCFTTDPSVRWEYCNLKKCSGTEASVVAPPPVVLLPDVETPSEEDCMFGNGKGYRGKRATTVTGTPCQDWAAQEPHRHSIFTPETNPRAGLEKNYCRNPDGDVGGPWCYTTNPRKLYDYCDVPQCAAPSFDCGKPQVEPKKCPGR
Sequence of Plasminogen (Homo sapiens) (P00747 581-810 limits assumed): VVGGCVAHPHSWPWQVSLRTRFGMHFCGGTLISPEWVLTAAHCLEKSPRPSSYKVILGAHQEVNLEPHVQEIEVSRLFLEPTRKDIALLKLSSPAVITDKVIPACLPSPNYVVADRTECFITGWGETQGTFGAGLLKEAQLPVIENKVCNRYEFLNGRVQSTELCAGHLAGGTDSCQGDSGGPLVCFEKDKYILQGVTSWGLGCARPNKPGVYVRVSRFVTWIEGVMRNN

C/C=C1\NC(=O)[C@@H](NC(=O)[C@H](CCc2ccc(O)cc2)NC(=O)[C@H](C)NC(=O)[C@H](O)COS(=O)(=O)O)[C@@H](C)OC(=O)[C@H](C(C)C)NC(=O)[C@H](Cc2ccc(O)cc2)N(C)C(=O)[C@H](Cc2ccccc2)N2C(=O)[C@H](CC[C@H]2O)NC1=O [LYNGBYASTATIN 4]
Selectivity ratio (Bos taurus): > 100 | IC50 [1]: 300 nM | Selectivity ratio [2]: > 1000 | Selectivity ratio [3]: > 1000 | IC50 [4]: 30 nM | Selectivity ratio [5]: > 100 | Activity [6]: inactive | Selectivity ratio (Sus scrofa [7]): > 1000 | Activity (Sus scrofa [8]): inactive | Selectivity ratio [9]: > 100 | Activity (Prothrombin (Bos taurus)): inactive
